Cneo AK release – causes C. neoformans cell lysis; adenylate kinase release luminescence, 4 h; normalised: neutral wells 0, clomiphene wells 100; lysis activity, % at 15 µM; 360,000 tested, 0.2% active;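 active = mean lysis activity across replicates of at least 80%, whatever share of replicates individually reach that level; inactive = mean lysis activity below 80%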
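Material – log-phase Cryptococcus neoformans yeast cells · Input – 5 × 10^6 yeast cells/mL · Medium – fresh YPD growth medium · Doses – single compound concentration per well · Timing – static 4 h at 37 °C with compound, 1 h detection · Detection – adenylate kinase release luminescence · Read-out – signal increase indicating cell lysis · Control set – Clomiphene as positive lysis control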
Statin myotox sup – suppression of simvastatin myotoxicity. 330,000 tested, 0.78% active. rescue of ATP level, % at 7.49 µM. C2C12 myotubes + simvastatin, ATP luminescence, 48 h; scaled: DMSO 0, geranylgeraniol control 100;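 active = mean ATP rescue above about 67%, or every replicate alone reaching that limit, limit read from the data, passing the limit was not always enough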;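 also: myotubes were challenged with 10 µM simvastatin during compound exposure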
Mot1-301 SUMO – inhibitors of SUMOylation pathway: yeast Mot1-301 growth rescue; S. cerevisiae Mot1-301 growth rescue, ATP luminescence, 38.5C; percent above DMSO median, 100 means doubled; growth rescue, % at 18.8 µM; 320,000 tested, 1% active; AID 2716;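 active = every valid replicate shows activation above 250% relative to neutral control wells; inactive = the rest, any valid replicate at or below 250%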;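 also: OY570 slx delta 5 strain wells were the positive control but not used for scaling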
Starred values were filed as active, the others as inactive; / = not tested or not shown; ! = not active in a repeat. Compounds with a hit are over-represented: about 1.5% of the library has one in this group of screens.

SMILES	Cneo AK release	Statin myotox sup	Mot1-301 SUMO
COc1cccc(-c2cn(CC[C@@H]3CC[C@H](NC(C)=O)[C@H](CO)O3)nn2)c1	0	-7	/
CNC(=O)[C@@]1(C)C=C[C@@H](Cc2ccccc2)N1C(=O)OC	1	1	271*
O=C(Nc1ccc(N2CCOCC2)c(Cl)c1)c1cccnc1	-4	92*	40
COCCCNCCCCOc1ccc(Br)cc1Cl	4	7	280*
COc1ccc(C2(CNC(=O)CCC(=O)O)CCCC2)cc1	0	86*	4
O=C(C1CC1)N1C[C@H]2[C@@H](c3ccccc31)[C@H](CO)N2C(=O)c1cccc(F)c1	-2	-4	/
CCCC(=O)Nc1ccc2c(c1)C(=O)N(C)C[C@H](OC)[C@@H](C)CN(C(=O)c1cccnc1)[C@H](C)CO2	90*	2	/
C#CCOn1c(-n2nc(C)cc2C)nc2ccccc2c1=O	-7	0	27
C[C@H](CO)N1C[C@H](C)[C@@H](CN(C)Cc2ccc(-c3ccccc3)cc2)Oc2ccc(NC(=O)Cn3cnnn3)cc2CC1=O	-2	89*	/
COc1ccc(S(=O)(=O)N[C@@H]2CC[C@H](CC(=O)NCCc3ccccc3)O[C@H]2CO)cc1	0	0	/
COc1cccc(CNC(=O)C[C@H]2CC[C@@H](NS(=O)(=O)c3ccccc3OC)[C@@H](CO)O2)c1	2	-1	/
O=C(Cc1ccccc1)NCC(=O)N/N=C/c1cccnc1	/	/	-8
CC(C)NC(=O)Nc1ccc2c(c1)CC(=O)N([C@@H](C)CO)C[C@H](C)[C@H](CN(C)Cc1ccc(Oc3ccccc3)cc1)O2	-3	23	/
COc1cccc(-c2ccc3c(c2)[C@@H]2[C@@H](CCN2S(=O)(=O)c2cccc(OC)c2)[C@@H](CO)N3)c1	-3	4	/
CNC[C@H]1Oc2cc(Br)ccc2S(=O)(=O)N([C@@H](C)CO)C[C@H]1C	-1	-4	/
O=C1NN=C(c2ccccc2)CC1c1ccc(Cl)cc1Cl (centres undefined)	/	3	12
C[C@@H]1CN([C@H](C)CO)C(=O)c2cc(NC(=O)c3ccccc3)ccc2O[C@@H](C)CCCCO[C@@H]1CN(C)C(=O)CCC(F)(F)F	1	/	/
CCC(=O)N1[C@H](CO)[C@@H]2c3ccccc3N(S(=O)(=O)c3ccccc3F)C[C@@H]21	-3	-6	/
Nc1ccc2c(c1)OCCOCCOCCOCCOCCO2	/	/	-23
COc1ccccc1NC(=O)N[C@H]1CC[C@@H](CCn2cc(-c3ccccc3OC)nn2)O[C@H]1CO	0	6	/
C[C@@H]1CN([C@@H](C)CO)C(=O)c2cc(NC(=O)c3ccccc3)ccc2O[C@@H](C)CCCCO[C@H]1CN(C)Cc1ccccc1	-17	/	/
COc1ccc(CNC(=O)C[C@H]2C[C@@H]3c4cc(NS(C)(=O)=O)ccc4O[C@@H]3[C@@H](CO)O2)cc1	2	-4	/
C[C@@H]1CCCCO[C@H](CN(C)Cc2ccc3c(c2)OCO3)[C@H](C)CN([C@H](C)CO)C(=O)c2cc(NC(=O)Nc3cccc4ccccc34)ccc2O1	88*	-70	/
CCc1ccc(CCC(=O)Nc2ccc(OC)cc2)o1	0	3	143
CO[C@H]1CN(C)C(=O)c2ccc(NS(=O)(=O)c3ccccc3F)cc2OC[C@H](C)NC[C@H]1C	0	-2	/
SMILES	Cneo AK release	Statin myotox sup	Mot1-301 SUMO
C[C@@H]1CCCCO[C@H](CN(C)Cc2ccc(Cl)c(Cl)c2)[C@@H](C)CN([C@@H](C)CO)C(=O)c2cc(N(C)C)ccc2O1	11	/	/
CNC[C@H]1Oc2cc(C#CC(C)(C)O)ccc2S(=O)(=O)N([C@H](C)CO)C[C@@H]1C	3	-4	/
Cn1nc(C(C)(C)C)cc1C(=O)O	/	/	-6
Cc1ccc(NC(=O)COc2ncnc3ccccc23)cc1S(=O)(=O)N1CCOCC1	0	/	-17
COc1ccc(NC(=O)Nc2ccc3c(c2)C(=O)N([C@@H](C)CO)C[C@H](C)[C@@H](CN(C)Cc2ccc(C(=O)O)cc2)OCCCC[C@@H](C)O3)cc1	1	/	/
CCCNC(=O)CCc1cc(C(C)(C)C)c(O)c(C(C)(C)C)c1	/	/	0
CN1CCN(C(=O)/C=C/c2ccc(Cl)cc2)CC1	-1	110*	244
CC1(C)CC(O)CC(C)(C)N1CC(O)COCc1ccccc1 (centres undefined)	0	-2	287
C[C@@H]1CN([C@H](C)CO)C(=O)c2cc(NC(=O)Nc3cccc4ccccc34)ccc2O[C@@H]1CN(C)Cc1ccc(C(=O)Nc2ccccc2N)cc1	2	149*	/
Cc1cc(C)nc(SCC(=O)NC2=NN=C(c3ccc(Br)cc3)CS2)n1	/	145*	0
C[C@@H]1CN([C@H](C)CO)C(=O)Cc2cc(NS(C)(=O)=O)ccc2O[C@@H]1CN(C)Cc1ccc(-c2ccccc2)cc1	-2	95*	/
O=C(CN1CCOCC1)N1c2ccccc2Sc2ccc(Cl)cc21	1	4	/
C[C@H]1CN([C@@H](C)CO)C(=O)Cc2cc(NS(=O)(=O)c3cn(C)cn3)ccc2O[C@@H]1CN(C)C(=O)Nc1ccccc1	-4	-6	/
C[C@H](CO)N1C[C@H](C)[C@H](CN(C)C(=O)c2ccc(F)cc2)Oc2cc(C3=CCCC3)ccc2S1(=O)=O	/	-12	/
O=Nc1c(O)c2ccccc2c2ccccc12	-6	-25	664*
CCOC(=O)c1c(C)sc2c1N(C(=O)CN(CC)CC)c1cc(Cl)ccc1S2	3	115*	-12
CCCn1c(C2CCCN2c2nc(-c3cccc(Br)c3)cs2)nc2cc(Cl)c(Cl)cc21 (centres undefined)	0	117*	70
O=C(c1ccccc1F)N1CC[C@@H]2[C@H]1c1cc(C#Cc3ccccc3F)ccc1N[C@@H]2CO	1	24	/
Cc1cc(NC(=O)CCNS(=O)(=O)c2ccc3[nH]c(=O)oc3c2)ccc1Br	-2	3	-13
CC(=O)N(Cc1ccc(Cl)cc1)c1cnccn1	5	3	-26
COc1ccc(-c2ccc3c(c2)[C@@H]2[C@@H](CCN2C(=O)Cc2ccccn2)[C@@H](CO)N3C)cc1	5	37	/
C[C@@H]1CN([C@H](C)CO)C(=O)c2cc(NC(=O)Nc3cccc4ccccc34)ccc2O[C@H]1CN(C)Cc1ccc(C(=O)Nc2ccccc2N)cc1	-1	30	/
Cc1ccccc1C(=O)N1CCN(c2ccc(NC(=O)c3ccc([N+](=O)[O-])o3)cc2)CC1	1	167*	37
CCCC(=O)Nc1ccc2c(c1)C(=O)N(C)C[C@@H](OC)[C@@H](C)CN(C(=O)c1cccnc1)[C@H](C)CO2	-2	-4	/
Cc1ccc(S(=O)(=O)N2CCOCC2)cc1C(=O)NC1CCCCC1	-3	71*	-7
O=[N+]([O-])c1ccc(S(=O)(=O)NCC(c2ccc3c(c2)OCO3)N2CCOCC2)cc1 (centres undefined)	-1	6	/
O=C(c1cccc(-c2nnc(-c3ccccc3)o2)c1)N1CCCCC1	/	121*	/

High-throughput results deposited in PubChem BioAssay by Broad Institute.
